PAD4 FP inh = PAD4 (human) enzyme inhibition | recombinant PAD4, RCA probe fluorescence polarization | inhibition, % at 6.36 µM | 0.41% of 330,000 active | AID 485272;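 active = percent inhibition above a cutoff equal to the mean of all tested compounds plus 3 SD, cut at about 15% in these data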;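 note: 0% = PAD4 with RCA probe and DMSO and 100% = probe without PAD4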
TDP2 inh = TDP2 (human) inhibition, absorbance primary screen | O95551 | recombinant TDP2, T5PNP hydrolysis, p-nitrophenol absorbance 415 nm | inhibition, % at 12.8 µM | 0.34% of 370,000 active;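 active = inhibition above the mean of all tested compounds plus 3 SD, set per campaign, cut at about 25% in these data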;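 note: 0% = DMSO with enzyme and 100% = buffer with substrate but no TDP2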
Target sequence (O95551 whole entry, looked up): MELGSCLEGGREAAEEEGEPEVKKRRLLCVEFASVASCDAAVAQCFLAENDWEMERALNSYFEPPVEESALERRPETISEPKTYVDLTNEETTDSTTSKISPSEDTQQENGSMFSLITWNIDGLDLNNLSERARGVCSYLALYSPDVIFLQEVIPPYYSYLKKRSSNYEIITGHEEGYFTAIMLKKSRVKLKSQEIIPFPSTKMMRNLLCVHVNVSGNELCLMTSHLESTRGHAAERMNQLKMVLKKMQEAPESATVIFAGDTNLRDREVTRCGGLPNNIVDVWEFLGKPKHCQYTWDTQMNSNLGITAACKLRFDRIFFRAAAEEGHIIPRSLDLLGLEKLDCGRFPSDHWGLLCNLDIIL
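Evaluation: % inhibition relative to enzyme-containing and enzyme-free wells. Material: recombinant human TDP2. Benchmarks: enzyme-free and DMSO wells. Timing: enzyme reaction with compound for 2 h at 37 °C. Compound dosing: 12.8 µM only. Measured by: p-Nitrophenol epi absorbance. Reagent: T5PNP substrate at 5 mM, a TopII-DNA adduct mimic. Replication: single well per compound.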
GSTO1 counter = GSTO1 inhibition, counter-screen for RBBP9 inhibitors; P78417; recombinant GSTO1, activity-based probe fluorescence polarization; inhibition, % at 5.96 µM; 1.1% of 300,000 active;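 active = inhibition above the campaign mean inhibition plus 3 SD, cut at about 35% in these data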;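 note: 0% = GSTO1-1 with DMSO and 100% = wells lacking GSTO1-1 enzyme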
CTSL1 counter = counter-screen for PFM18AAP inhibitors: inhibitors of F. hepatica cathepsin L1; recombinant F. hepatica cathepsin L1, Z-Leu-Arg-MCA fluorescence; inhibition, % at 5.96 µM; 0.49% of 300,000 active; AID 1906;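 active = inhibition above the mean of all tested compounds plus 3 SD, set per screening campaign, cut at about 17% in these data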;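 note: 0% = plate median of test compound wells and 100% = 1 µM Z-Phe-Ala-diazomethylketone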
GSTO1 confirm = GSTO1 (human) inhibition, confirmation. AID 2176. recombinant GSTO1, probe fluorescence polarization. shares compounds with GSTO1 counter. inhibition, % at 5.96 µM. 54% of 2,400 active;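 active = inhibition above the primary screen's cutoff, its mean inhibition plus 3 SD, cut at about 35% in these data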;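 note: loss of polarization as inhibitors block binding of rhodamine sulfonate ester activity probe; 0% = GSTO1 with DMSO and 100% = wells lacking GSTO1 enzyme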
GSTO1 recomb ABPP = GSTO1 (human) inhibition by gel ABPP; shares compounds with GSTO1 counter; recombinant GSTO1, gel ABPP SE-Rh probe fluorescence; inhibition, % at 1 µM; 30% of 130 active; AID 463110;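 active = inhibition of the enzyme GSTO1 above about 75%, limit read from the data; inactive = inhibition below that limit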
The depositor's hits bear a star; nt = no result given. Rows were chosen to be rich in hits. Some 1.4% of all compounds tested hit in one or more screens of this group.

SMILES | PAD4 FP inh | TDP2 inh | GSTO1 counter | CTSL1 counter | GSTO1 confirm | others
CCCN1CCC(=O)N([C@H](CSc2ccc(Br)cc2)c2ccccc2)CC1 | 1 | -7 | 53* | -2 | 8
COC(=O)C1CN(Cc2ccc(OC)cc2)CCS(=O)(=O)N1Cc1cn(Cc2ccc(OC)cc2)nn1 (stereo unspecified) | nt | -3 | nt | nt | nt
CC(Sc1nc2ncc(Cl)cc2[nH]1)C(=O)c1c(N)n(C)c(=O)n(C)c1=O (stereo unspecified) | -8 | 5 | 74* | -3 | 6
C1=CC2=NC34CCCCC3CC3=C(CCCC3)N4C2=CC1=NC1CCCCC1 (stereo unspecified) | 7 | nt | 76* | -2 | 8
NC1=NC(=O)/C(=C\c2ccco2)S1 | 2 | 11 | 41* | 6 | 31
Cc1ccc2cc(CN(Cc3cccs3)C(=O)c3ccco3)c3nnnn3c2c1C | -1 | nt | 1 | -3 | nt
CC#CC#Cc1cccc(=O)o1 | 1 | 9 | 82* | 10 | 80*
Nc1nonc1-n1nnc(C(=O)N/N=C/c2ccc(Br)cc2)c1CSC1=NCCS1 | 10 | -13 | -9 | -2 | nt
CCCN1CCS(=O)(=O)N(Cc2cn(Cc3ccccc3)nn2)C(C(=O)OC)C1 (stereo unspecified) | nt | -14 | nt | nt | nt
CN(Cc1ccccc1)S(=O)(=O)c1cccc(C(=O)OCc2cccc([N+](=O)[O-])c2)c1 | nt | 5 | nt | nt | nt
COC(=O)CCC(=O)OC1(C)C(=O)C2=CN(c3ccccc3)C(c3ccc(OC)cc3)=CC2=C(Br)C1=O (stereo unspecified) | -20 | 16 | 45* | -6 | 13
Cc1cc([N+](=O)[O-])c2c(c1C)C1C=CCC1C(c1ccccn1)N2 (stereo unspecified) | -1 | nt | 52* | 2 | 10
O=C1C2CC=C(Cl)CC2C(=O)N1CCN1CCOCC1 (stereo unspecified) | -3 | 3 | -5 | -5 | nt
O=C(CN1CCN(c2ccc(Cl)cc2)CC1)NCc1ccccc1 | 3 | 6 | 8 | 6 | nt
Cn1c(=O)oc2cc(S(=O)(=O)NC3CCCCCCC3)ccc21 | 5 | -7 | 43* | -4 | 39*
C/C(=N\NC(=O)c1ccccc1O)c1ccc(Br)s1 | 3 | -3 | 73* | 4 | nt
COc1cc(SC#N)ccc1N=Cc1c(C)[nH]n(-c2ccc(C)c(C)c2)c1=O | 12 | 6 | -4 | 5 | nt
C[C@@H]1ON(C)[C@H]2C[C@H]3c4[nH]c5c(-c6ccc7c(c6)OCO7)cccc5c4CCN3C[C@@H]12 | nt | 6 | nt | nt | nt
CCn1c(=O)oc2cc(NC(=O)CCl)ccc21 | 0 | -1 | 88* | 7 | 92*
CCOC(=O)C1=C(C)NC(C)=C(C(=O)OC)C1c1ccco1 (stereo unspecified) | -3 | -5 | 2 | 3 | nt
Cc1c(C#N)c(NC(=O)CCl)n(Cc2cccs2)c1C | 4 | 5 | 87* | 51* | nt
CC(C)NC(=O)N[C@@H]1C[C@@H]2O[C@@H](CO)CC[C@@H]2O[C@@H]1CCc1ccc(-c2ccccc2F)cc1 | nt | -4 | nt | nt | nt
COC(=O)C1CN(Cc2ccc(OC)cc2)CCS(=O)(=O)N1Cc1cn(Cc2ccc(Cl)cc2)nn1 (stereo unspecified) | nt | -4 | nt | nt | nt
CN(C(=O)COC(=O)c1cc([N+](=O)[O-])ccc1N1CCOCC1)C1CCCCC1 | nt | 4 | nt | nt | nt
CCN(C(=O)Cn1cc(C(=O)C(=O)N2CCOCC2)c2ccccc21)c1ccccc1 | 4 | -7 | 67* | -2 | 2
SMILES | PAD4 FP inh | TDP2 inh | GSTO1 counter | CTSL1 counter | GSTO1 confirm | others
COc1ccc(CN2C[C@]3(C=C(C)Cn4c(=O)n(-c5ccccc5)c(=O)n43)N=C2NC(=O)c2ccccc2)c(OC)c1 | nt | -3 | nt | nt | nt
O=C1CCN2C=Nc3cccc4ccc1c2c34 | 13 | 23 | 40* | 1 | 9
Nc1c(C(=O)NCC(O)c2ccccc2)cnn1-c1ccccc1 (stereo unspecified) | nt | 8 | nt | nt | nt
CCCCOC(=O)CSc1nnc(-c2ccc(Cl)cc2Cl)o1 | -4 | 3 | -2 | 9 | nt
CCN(CC)CCCNC(=O)c1cn(C(C)c2ccccc2)nn1 (stereo unspecified) | nt | 11 | nt | nt | nt
CCC1C(=O)N=C(SCC(=O)Nc2cccc3ccccc23)NC1=O (stereo unspecified) | 11 | 3 | 5 | 0 | nt
COc1ccc2nc3cc(Cl)ccc3c(C#N)c2c1 | 1 | -8 | -3 | 19* | nt
